Measurements reported in ChEMBL document CHEMBL1143480, “Bicyclic heteroarylpiperazines as selective brain penetrant 5-HT6 receptor antagonists” (Bioorg Med Chem Lett, 2005).

Key:
[1] = target: T1, 5-hydroxytryptamine receptor 6 (Homo sapiens, UniProt P50406); test: Displacement of [3H]LSD from human 5-hydroxytryptamine 6 receptor expressed in HeLa cells; format: cell-based
Summary of the method: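 Human cloned 5-HT6 receptor expressed in HeLa cells. Binding measured by [3H]LSD displacement and reported as pKi. Each value is the mean of at least three experiments, each within 0.3 of the mean.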

[2] = target: 5-hydroxytryptamine receptor 6 (Rattus norvegicus, UniProt P31388); test: Binding affinity against 5-hydroxytryptamine 6 receptor of rat striatum; format: tissue-based
5-hydroxytryptamine receptor 6 (Rattus norvegicus, UniProt P31388), sequence (P31388 whole entry): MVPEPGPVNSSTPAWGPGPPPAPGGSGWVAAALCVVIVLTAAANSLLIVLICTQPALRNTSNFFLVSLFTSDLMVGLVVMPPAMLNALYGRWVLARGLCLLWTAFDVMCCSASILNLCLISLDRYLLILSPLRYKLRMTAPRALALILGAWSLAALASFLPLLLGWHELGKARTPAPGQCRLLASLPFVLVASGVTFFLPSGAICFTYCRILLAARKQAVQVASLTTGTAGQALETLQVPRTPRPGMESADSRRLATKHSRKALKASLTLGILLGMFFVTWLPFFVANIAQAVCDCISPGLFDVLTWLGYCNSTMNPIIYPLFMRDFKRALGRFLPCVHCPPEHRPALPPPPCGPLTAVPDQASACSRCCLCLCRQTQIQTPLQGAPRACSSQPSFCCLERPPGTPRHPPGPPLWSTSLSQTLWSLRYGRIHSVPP

[3] = target: T1, 5-hydroxytryptamine receptor 6; settings: HeLa
[4] = target: T1, 5-hydroxytryptamine receptor 6; test: Binding affinity against 5-hydroxytryptamine 6 receptor of human caudate
[5] = target: 5-hydroxytryptamine receptor 6 (Rattus norvegicus) (UniProt P31388); test: (§1) In vivo binding assay against rat 5-hydroxytryptamine 6 receptor using [125I]-SB-258,585; format: functional, organism-based
5-hydroxytryptamine receptor 6 (Rattus norvegicus), sequence (P31388 whole entry): as above
Summary of the method: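 Ex vivo assay. Rats were given vehicle or antagonist orally with a 4 h pretreatment, then killed. Striatum was removed and homogenised, and a binding assay with a selective 5-HT6 radioligand was run on the tissue. Potency is expressed as oral ED50 (mg/kg).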

[6] = target: 5-hydroxytryptamine receptor 6 (Rattus norvegicus) (UniProt P31388); test: as §1; format: organism-based
Summary of the method: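 Ex vivo assay: rats were dosed orally with vehicle or antagonist and killed after a 4 h pretreatment. Striatum was removed and homogenised, and a binding assay with the selective 5-HT6 radioligand was run on the tissue. ED50 was expressed as mg/kg po.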

T1 sequence (P50406 whole entry): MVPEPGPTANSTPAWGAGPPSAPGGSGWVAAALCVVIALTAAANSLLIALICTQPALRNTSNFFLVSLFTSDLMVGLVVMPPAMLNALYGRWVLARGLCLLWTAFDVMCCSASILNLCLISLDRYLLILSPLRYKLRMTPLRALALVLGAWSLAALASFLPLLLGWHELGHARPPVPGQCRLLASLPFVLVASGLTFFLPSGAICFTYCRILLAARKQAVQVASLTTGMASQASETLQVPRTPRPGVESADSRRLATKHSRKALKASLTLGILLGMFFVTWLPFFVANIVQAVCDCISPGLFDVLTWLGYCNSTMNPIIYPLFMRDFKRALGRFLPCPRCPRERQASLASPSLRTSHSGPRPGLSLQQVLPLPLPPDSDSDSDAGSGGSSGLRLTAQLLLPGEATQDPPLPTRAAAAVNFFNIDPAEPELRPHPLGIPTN

Compound | Ki [1] | also measured
O=S(=O)(c1ccccc1)c1c[nH]c2c(N3CCNCC3)nccc12 | 25.1 nM | –
O=S(=O)(c1cccc(Cl)c1)n1ccc2c(N3CCNCC3)c(Cl)ccc21 | 2.51 nM | Ki [2]: 12.6 nM; pKb [3]: 7.2; Ki [4]: 7.94 nM; ED50 [5]: 3 mg/kg
Cc1c(S(=O)(=O)n2ccc3c(N4CCNCC4)cccc32)sc2ccc(Cl)cc12 | 3.16 nM | –
O=S(=O)(c1ccccc1Cl)n1ccc2c(N3CCNCC3)cccc21 | 0.398 nM | –
O=S(=O)(c1ccccc1)c1coc2c(N3CCNCC3)cccc12 | 1.26 nM | –
O=S(=O)(c1ccc(Cl)cc1)n1ccc2c(N3CCNCC3)cccc21 | 2 nM | –
Cn1cc(S(=O)(=O)c2cccc(Cl)c2)c2cccc(N3CCNCC3)c21 | 2.51 nM | ED50 [5]: 5 mg/kg
N#Cc1ccc2c(ccn2S(=O)(=O)c2cccc(Cl)c2)c1N1CCNCC1 | 5.01 nM | –
O=S(=O)(c1ccccc1)c1c[nH]c2c(N3CCNCC3)ccnc12 | 7.94 nM | –
O=S(=O)(c1ccccc1)c1csc2c(N3CCNCC3)cccc12 | 0.501 nM | –
COc1ccc(NS(=O)(=O)c2sc3ccc(Cl)cc3c2C)cc1N1CCNCC1 | – | ED50 [6]: 11 mg/kg
O=S(=O)(c1ccccc1Cl)n1ccc2c(N3CCNCC3)c(Cl)ccc21 | 1 nM | –
Cc1cc2c(N3CCNCC3)cccc2n1S(=O)(=O)c1cccc(Cl)c1 | 0.398 nM | –
O=S(=O)(c1cccc(Cl)c1)c1c[nH]c2c(N3CCNCC3)cccc12 | 0.316 nM | –
Cc1cn(S(=O)(=O)c2cccc(Cl)c2)c2cccc(N3CCNCC3)c12 | 0.631 nM | –
O=S(=O)(c1ccccn1)n1ccc2c(N3CCNCC3)c(Cl)ccc21 | 0.501 nM | –
O=S(=O)(c1cccc(Cl)c1)n1cc(Cl)c2c(N3CCNCC3)cccc21 | 0.316 nM | –
O=S(=O)(c1ccc(Cl)cc1)n1ccc2c(N3CCNCC3)c(Cl)ccc21 | 6.31 nM | –
O=S(=O)(c1cccc2ccccc12)n1ccc2c(N3CCNCC3)c(Cl)ccc21 | 7.94 nM | –
O=S(=O)(c1ccccn1)n1ccc2c(N3CCNCC3)cccc21 | 1 nM | –
O=S(=O)(c1cccc(Cl)c1)n1ccc2c(N3CCNCC3)cccc21 | 0.251 nM | –
O=S(=O)(c1ccccc1)n1ccc2c(N3CCNCC3)c(Cl)ccc21 | 1.58 nM | –
O=S(=O)(c1ccc2ccccc2c1)n1ccc2c(N3CCNCC3)c(Cl)ccc21 | 25.1 nM | –
O=S(=O)(c1cccc(Cl)c1)n1ccc2c(N3CCNCC3)ccc(Cl)c21 | 0.316 nM | –
